Reference: ChEMBL document CHEMBL1781949, “Veraguamides A-G, cyclic hexadepsipeptides from a dolastatin 16-producing cyanobacterium Symploca cf. hydnoides from Guam” (J Nat Prod, 2011)
Numbered stars: 1 amine (or outer) side, 2 acyl side, 3 side chain; on linkers, the order of the positions; unused ones are H or OH. Square brackets hold non-standard residues; d marks the D form. Peptide text beside a SMILES is read from it. X1 = CC(Cc1ccccc1)C(N[*:1])C(=O)[*:2]; X2 = CC(C)C(N[*:1])C(C)C(=O)[*:2]; dNMeV = CN[C@@H](C(=O)O)C(C)C; dHiv = CC(C)[C@@H](O)C(=O)O; Lac = C[C@H](O)C(=O)O

Legend:
HT-29 = assay: Cytotoxicity against human HT-29 cells after 48 hrs by MTT assay; assay type: functional, cell-based; conditions: HT-29, 48 h
How it was run: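 HT29 colorectal adenocarcinoma cells grown in DMEM with 10% FBS at 37 °C and 5% CO2. Cells seeded at 12,500 per well and treated with a range of concentrations 24 h after seeding. Paclitaxel positive control and DMSO solvent control. 48 h exposure, then MTT read-out. IC50 fitted from duplicate experiments.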

HeLa = assay: Cytotoxicity against human HeLa cells after 48 hrs by MTT assay; assay type: functional, cell-based
How it was run: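 HeLa cervical carcinoma cells grown in DMEM with 10% FBS at 37 °C and 5% CO2. Cells seeded at 3,000 per well and dosed at varying concentrations 24 h later. Paclitaxel positive control and DMSO solvent control. Incubated 48 h more before MTT measurement of viability. IC50 fitted from duplicate experiments.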

CC(C)C1NC(=O)[C@@H]2CCCN2C(=O)C(C(C)Cc2ccccc2)NC(=O)[C@@H]2CCCN2C(=O)[C@@H](C(C)C)N(C)C(=O)[C@@H](C(C)C)OC(=O)[C@@H]2CCCN2C(=O)[C@H](C)OC(=O)C1C (stereo partly specified) [DOLASTATIN 16] (cyclo([Lac]P[dHiv][dNMeV]P[X1]P[X2]))
IC50 (HT-29): 78 µM
IC50 (HeLa): 58 µM

CC(=O)O[C@H]1C(=O)[C@@]2(C)[C@H]([C@H](OC(=O)c3ccccc3)[C@]3(O)C[C@H](OC(=O)[C@H](O)[C@@H](NC(=O)c4ccccc4)c4ccccc4)C(C)=C1C3(C)C)[C@]1(OC(C)=O)CO[C@@H]1C[C@@H]2O [PACLITAXEL]
IC50 (HT-29): 0.003 µM
IC50 (HeLa): 0.0026 µM

C#CCCC[C@H]1OC(=O)[C@H](C(C)C)N(C)C(=O)[C@@H]2CCCN2C(=O)[C@H]([C@@H](C)CC)OC(=O)[C@H](C(C)C)N(C)C(=O)[C@H](C(C)C)NC(=O)[C@H]1C [VERAGUAMIDE C]
IC50 (HeLa): 6.1 µM

C#CCCC[C@H]1OC(=O)[C@H](C(C)C)N(C)C(=O)[C@@H]2CCCN2C(=O)[C@H](Cc2ccccc2)OC(=O)[C@H](C(C)C)N(C)C(=O)[C@H](C(C)C)NC(=O)[C@H]1C [VERAGUAMIDE F]
IC50 (HeLa): 49 µM
